Calls of active or inactive are those of the source. The calls are words filed in the database; no cut-off is given here.
Tests used:
[1] = Induction of [32P]-labeled 49-mer oligonucleotide duplex DNA 12 interstrand cross-linking (unknown origin) at purine nucleotide site using compound radiolabeled at 5' of 12a at 90 deg C after 30 mins by PAGE in presence of piperidine
Method in brief: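 Cross-linked duplex, with strand 12a 32P-labelled at the 5′ end, heated at 90 °C either in phosphate buffer pH 7.0 or in 1.0 M piperidine. Cleavage sites were assigned by denaturing PAGE against G + A sequencing and Fe·EDTA markers.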

A549 = experiment: Cytotoxicity against human A549 cells assessed as growth inhibition at 10 uM after 48 hrs by SRB assay; format: functional, cell-based
Method in brief: (§1)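 NCI DTP 60-cell-line screen run at the NCI. Cells were grown in RPMI 1640 with 5% FBS and 2 mM L-glutamine. They were seeded at 5000–40 000 cells/well depending on doubling time and grown in two plates per line. Each was exposed to a single 10 μM dose for 48 h at 37 °C, 5% CO2, 95% air, 100% humidity. Read-out was percent growth.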

HT-29 = experiment: Cytotoxicity against human HT-29 cells assessed as growth inhibition at 10 uM after 48 hrs by SRB assay; format: functional, cell-based; method in brief: as §1
SNB-19 = experiment: Cytotoxicity against human SNB19 cells assessed as growth inhibition at 10 uM after 48 hrs by SRB assay; format: functional, cell-based
Method in brief: (§2)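 NCI-60 DTP human tumour line screen. Cells grown in RPMI 1640 with 5% fetal bovine serum and 2 mM L-glutamine, plated at 5000–40 000 cells/well according to doubling time. Single dose of 10 μM for 48 h at 37 °C, 5% CO2, 95% air, 100% humidity, two plates per line. Read-out is growth percent.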

MDA-MB-468 = experiment: Cytotoxicity against human MDA-MB-468 cells assessed as growth inhibition at 10 uM after 48 hrs by SRB assay; format: functional, cell-based
Method in brief: (§3)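 Single-dose screen run by the NCI Developmental Therapeutics Program (NCI-60). Cells were grown in RPMI 1640 with 5% fetal bovine serum and 2 mM L-glutamine. They were plated at 5000–40 000 cells/well, depending on doubling time. Each line was run in two plates and exposed to 10 μM drug for 48 h at 37 °C, 5% CO2, 100% humidity. Read-out was growth percent.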

ACHN = experiment: Cytotoxicity against human ACHN cells assessed as growth inhibition at 10 uM after 48 hrs by SRB assay; format: functional, cell-based; method in brief: as §1
Hs-578T = experiment: Cytotoxicity against human Hs578T cells assessed as growth inhibition at 10 uM after 48 hrs by SRB assay; format: functional, cell-based; method in brief: as §1
NCI-H522 = experiment: Cytotoxicity against human NCI-H522 cells assessed as growth inhibition at 10 uM after 48 hrs by SRB assay; format: functional, cell-based; method in brief: as §3
HCC 2998 = experiment: Cytotoxicity against human HCC2998 cells assessed as growth inhibition at 10 uM after 48 hrs by SRB assay; format: functional, cell-based; method in brief: as §1
HCT-15 = experiment: Cytotoxicity against human HCT15 cells assessed as growth inhibition at 10 uM after 48 hrs by SRB assay; format: functional, cell-based; method in brief: as §1
OVCAR-8 = experiment: Cytotoxicity against human OVCAR8 cells assessed as growth inhibition at 10 uM after 48 hrs by SRB assay; format: functional, cell-based; method in brief: as §3
NCI-H23 = experiment: Cytotoxicity against human NCI-H23 cells assessed as growth inhibition at 10 uM after 48 hrs by SRB assay; format: functional, cell-based; method in brief: as §3
HOP-92 = experiment: Cytotoxicity against human HOP92 cells assessed as growth inhibition at 10 uM after 48 hrs by SRB assay; format: functional, cell-based; method in brief: as §1
DU-145 = experiment: Cytotoxicity against human DU145 cells assessed as growth inhibition at 10 uM after 48 hrs by SRB assay; format: functional, cell-based; method in brief: as §1
UACC-257 = experiment: Cytotoxicity against human UACC257 cells assessed as growth inhibition at 10 uM after 48 hrs by SRB assay; format: functional, cell-based; method in brief: as §2
SN12C = experiment: Cytotoxicity against human SN12C cells assessed as growth inhibition at 10 uM after 48 hrs by SRB assay; format: functional, cell-based; method in brief: as §2
[2] = Induction of [32P]-labeled 49-mer oligonucleotide duplex DNA 12 interstrand cross-linking (unknown origin) at purine nucleotide site using compound radiolabeled at 5' of 12b in phosphate buffer at pH 7 at 90 degC after 30 mins by PAGE
BT-549 = experiment: Cytotoxicity against human BT549 cells assessed as growth inhibition at 10 uM after 48 hrs by SRB assay; format: functional, cell-based; method in brief: as §1
SF-268 = experiment: Cytotoxicity against human SF268 cells assessed as growth inhibition at 10 uM after 48 hrs by SRB assay; format: functional, cell-based; method in brief: as §3
PC-3 = experiment: Cytotoxicity against human PC3 cells assessed as growth inhibition at 10 uM after 48 hrs by SRB assay; format: functional, cell-based; method in brief: as §3
OVCAR-5 = experiment: Cytotoxicity against human OVCAR5 cells assessed as growth inhibition at 10 uM after 48 hrs by SRB assay; format: functional, cell-based; method in brief: as §3
K562 = experiment: Cytotoxicity against human K562 cells assessed as growth inhibition at 10 uM after 48 hrs by SRB assay; format: functional, cell-based; method in brief: as §1
SK-MEL-2 = experiment: Cytotoxicity against human SK-MEL-2 cells assessed as growth inhibition at 10 uM after 48 hrs by SRB assay; format: functional, cell-based; method in brief: as §3
M14 = experiment: Cytotoxicity against human M14 cells assessed as growth inhibition at 10 uM after 48 hrs by SRB assay; format: functional, cell-based; method in brief: as §1
UACC-62 = experiment: Cytotoxicity against human UACC62 cells assessed as growth inhibition at 10 uM after 48 hrs by SRB assay; format: functional, cell-based; method in brief: as §2
LOX IMVI = experiment: Cytotoxicity against human LOXIMVI cells assessed as growth inhibition at 10 uM after 48 hrs by SRB assay; format: functional, cell-based; method in brief: as §1
CCRF-CEM = experiment: Cytotoxicity against human CCRF-CEM cells assessed as growth inhibition at 10 uM after 48 hrs by SRB assay; format: functional, cell-based; method in brief: as §1
786-0 = experiment: Cytotoxicity against human 786-0 cells assessed as growth inhibition at 10 uM after 48 hrs by SRB assay; format: functional, cell-based; method in brief: as §1

With `CC1(C)OB(c2ccc(N(CCBr)CCOS(C)(=O)=O)cc2)OC1(C)C` the Activity [1] was “Active”, the “growth inhibition (GI)” value (A549) was “Active” and the “growth inhibition (GI)” value (HT-29) was “Active”. The “growth inhibition (GI)” value (SNB-19) was “Active”, the “growth inhibition (GI)” value (MDA-MB-468) was “Active” and the “growth inhibition (GI)” value (ACHN) was “Active”. For the same molecule, the “growth inhibition (GI)” value (Hs-578T) was “Active”, the “growth inhibition (GI)” value (NCI-H522) was “Active” and the “growth inhibition (GI)” value (HCC 2998) was “Active”. For the same molecule, the “growth inhibition (GI)” value (HCT-15) was “Active”, the “growth inhibition (GI)” value (OVCAR-8) was “Active” and the “growth inhibition (GI)” value (NCI-H23) was “Active”. For the same molecule, the “growth inhibition (GI)” value (HOP-92) was “Active”, the “growth inhibition (GI)” value (DU-145) was “Active” and the “growth inhibition (GI)” value (UACC-257) was “Active”. For the same molecule, the “growth inhibition (GI)” value (SN12C) was “Active”, the Activity [2] was “Active” and the “growth inhibition (GI)” value (BT-549) was “Active”. The “growth inhibition (GI)” value (SF-268) was “Active”, the “growth inhibition (GI)” value (PC-3) was “Active” and the “growth inhibition (GI)” value (OVCAR-5) was “Active”. For the same molecule, the “growth inhibition (GI)” value (K562) was “Active”, the “growth inhibition (GI)” value (SK-MEL-2) was “Active” and the “growth inhibition (GI)” value (M14) was “Active”. The “growth inhibition (GI)” value (UACC-62) was “Active”, the “growth inhibition (GI)” value (LOX IMVI) was “Active” and the “growth inhibition (GI)” value (CCRF-CEM) was “Active”. For the same molecule, the “growth inhibition (GI)” value (786-0) was “Active”.
In the case of `CC1(C)OB(c2ccc(COC(=O)N(CCCl)CCCl)cc2)OC1(C)C`, the “growth inhibition (GI)” value (A549) is reported as “inactive”, the “growth inhibition (GI)” value (HT-29) is reported as “inactive” and the “growth inhibition (GI)” value (SNB-19) is reported as “inactive”. The “growth inhibition (GI)” value (MDA-MB-468) was “inactive”, the “growth inhibition (GI)” value (ACHN) was “inactive” and the “growth inhibition (GI)” value (Hs-578T) was “inactive”. For the same molecule, the “growth inhibition (GI)” value (NCI-H522) was “inactive”, the “growth inhibition (GI)” value (HCC 2998) was “inactive” and the “growth inhibition (GI)” value (HCT-15) was “inactive”. The “growth inhibition (GI)” value (OVCAR-8) was “inactive”, the “growth inhibition (GI)” value (NCI-H23) was “inactive” and the “growth inhibition (GI)” value (HOP-92) was “inactive”. The “growth inhibition (GI)” value (DU-145) was “inactive”, the “growth inhibition (GI)” value (UACC-257) was “inactive” and the “growth inhibition (GI)” value (SN12C) was “inactive”. For the same molecule, the “growth inhibition (GI)” value (BT-549) was “inactive”, the “growth inhibition (GI)” value (SF-268) was “inactive” and the “growth inhibition (GI)” value (PC-3) was “inactive”. The “growth inhibition (GI)” value (OVCAR-5) was “inactive”, the “growth inhibition (GI)” value (K562) was “inactive” and the “growth inhibition (GI)” value (SK-MEL-2) was “inactive”. For the same molecule, the “growth inhibition (GI)” value (M14) was “inactive”, the “growth inhibition (GI)” value (UACC-62) was “inactive” and the “growth inhibition (GI)” value (LOX IMVI) was “inactive”. The “growth inhibition (GI)” value (CCRF-CEM) was “inactive” and the “growth inhibition (GI)” value (786-0) was “inactive”.
